Sampled rows, rich in hits. Any-hit rate of the full collection: about 5.2%.
ZTA counter = blocks Epstein-Barr virus ZTA, an EBNA-1 counter-screen. AID 2234. ZTA-DNA binding, fluorescence polarization. 320,000 compounds, 0.15% hits. inhibition, % at 11 µM. P03206; in the data active = inhibition above about 33%
Target sequence (P03206 whole entry, looked up): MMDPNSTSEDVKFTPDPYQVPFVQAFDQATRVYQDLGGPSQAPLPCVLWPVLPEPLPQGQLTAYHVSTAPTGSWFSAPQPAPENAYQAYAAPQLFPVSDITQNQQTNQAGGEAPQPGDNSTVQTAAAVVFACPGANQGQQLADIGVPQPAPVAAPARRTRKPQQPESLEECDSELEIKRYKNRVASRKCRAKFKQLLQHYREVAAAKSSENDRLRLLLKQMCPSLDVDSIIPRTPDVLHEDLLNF
core dimer inh = inhibitors of HCV core protein dimerization, primary screen, biochemical, TR-FRET, high-throughput; inhibition, % at 5 µM; AID 1899, 2009; TR-FRET GST/Flag-core106 dimerization, 1536-well; 300,000 compounds, 0.33% hits;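 active = inhibition above the mean of all tested compounds plus 3 SD, set per screening campaign, cut at about 45% in these data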
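Test system: GST/Flag-tagged HCV core106 proteins; Medium: KF-containing HEPES buffer, pH 7.45, DTT, CHAPS, BSA; Times: compound-protein-antibody incubation 4 h at 22.5 °C; Detection: TR-FRET 671 and 617 nm emission; Benchmarks: wells lacking GST-core106 and wells with excess unlabelled core106.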
ALR H2O2 inh = inhibitors of human ALR sulfhydryl oxidase, primary screen, biochemical, H2O2 detection, HRP-luminol luminescence, single point; 290,000 compounds, 3.8% hits; FAD-linked sulfhydryl oxidase ALR (Homo sapiens), P55789; AID 485317, 2010; purified ALR, DTT oxidation; inhibition, % (test concentration not listed);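 active = mean replicate inhibition above about 79%, with every replicate also reaching it, limit read from the data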
Target sequence (P55789 whole entry, looked up): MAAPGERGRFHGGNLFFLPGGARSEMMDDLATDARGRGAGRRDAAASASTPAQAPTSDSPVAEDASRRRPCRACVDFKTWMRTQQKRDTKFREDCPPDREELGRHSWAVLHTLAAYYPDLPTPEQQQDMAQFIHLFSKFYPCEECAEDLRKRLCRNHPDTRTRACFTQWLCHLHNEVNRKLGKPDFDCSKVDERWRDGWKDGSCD
NS3 helicase inh = inhibitors of HCV NS3 helicase, primary screen, biochemical, Cy5 molecular beacon fluorescence. Hepatitis C virus NS3 helicase. NS3 helicase DNA unwinding. inhibition, % at 10.9 µM. 290,000 compounds, 0.56% hits. AID 1800, 2009;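 active = inhibition above the mean of all tested compounds plus 3 SD, set per campaign, cut at about 35% in these data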;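 note: 0% = DMSO wells and 100% = thioflavine S control wells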
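Assay system – hepatitis C virus NS3 helicase domain fragment enzyme · Buffer or medium – MOPS pH 6.5, MgCl2, DTT, Tween20, BSA · Reagent – Cy5/quencher beacon DNA duplex and ATP to start · Compound – single 10.9 µM dose · Timing – 1 h at 25 °C · Technique – Cy5 beacon fluorescence read at start and 1 h · Measure – % inhibition of unwinding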
EBNA-1 inh = EBNA-1 DNA-binding inhibitors, primary screen, biochemical, fluorescence polarization. AID 1950, 2009. 300,000 compounds, 0.34% hits. inhibition, % at 14.8 µM; in the data active = inhibition above about 28%
PfM18AAP inh = PfM18AAP inhibitors, malaria aminopeptidase, primary screen, biochemical, QFRET, recombinant enzyme | M18 aspartyl aminopeptidase (Plasmodium falciparum 3D7) | inhibition, % at 7.35 µM | H-Glu-NHMec fluorogenic cleavage | 290,000 compounds, 1.2% hits;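 active = inhibition above the campaign mean inhibition over all tested compounds plus 3 SD, cut at about 28% in these data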;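 note: 0% = plate median of test compound wells and 100% = 2 mM ZnCl2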
ZTA inh confirm = EBV Zta binding to ZRE DNA, inhibitors, confirmation, biochemical, fluorescence polarization, triplicate. shares compounds with ZTA counter. inhibition, % at 11.1 µM. 320 compounds, 30% hits. AID 2361, 2010;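 active = mean inhibition across triplicate runs above the hit threshold derived for the original primary screen, cut at about 33% in these data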;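 note: 0% = Zta with DMSO and 100% = wells lacking Zta protein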
EBNA-1 counter = EBNA-1 DNA-binding inhibition, counter-screen for ZTA inhibitor project, biochemical, fluorescence polarization. shares compounds with ZTA counter. inhibition, % at 14.8 µM. 320 tested, under 10 active; call rule not given here
Numbers without * were called inactive; . = not tested or not shown; ! = not active in a repeat.

SMILES	ZTA counter	core dimer inh	ALR H2O2 inh	NS3 helicase inh	EBNA-1 inh	PfM18AAP inh	ZTA inh confirm	EBNA-1 counter
O=C(Nc1ccc2oc(-c3ccncc3)nc2c1)c1ccc2c(c1)OCO2	50*	3	0	9	2	14	76*	10
O=C(CC(C(=O)O)c1ccc(Cl)cc1Cl)c1ccc(Cl)cc1 (centres undefined)	33*	5	3	-2	7	0	-1	-3
N#Cc1cnc(SCCc2ccccc2)nc1N	-5	5	-2	-4	1	5	.	.
CCc1nn(CC(=O)N2CCN(C)CC2)c(=O)c2cccn12	36*	-13	-5	-4	2	3	-1	-8
CN1CCC(OC(c2ccccc2)c2ccccc2)CC1	60*	7	-13	-13	7	8	13	7
Cn1c(C(=O)OCC(=O)NCc2ccc(F)cc2)cc2occc21	8	0	.	.	2	.	.	.
CC(C)(C)OC(=O)NC(CNCc1ccccc1)Cc1ccccc1 (centres undefined)	-4	-12	-11	.	4	.	.	.
COc1ccc(OC)c(N)c1	37*	-10	12	-1	20	6	-13	-9
Cc1cc(S(=O)(=O)N2CCOCC2)ccc1NC(=O)c1ccc(F)cc1	-2	4	-19	-15	-1	-10	.	.
CCc1ccc(-c2nc(CN3CCC(C(=O)NCc4ccco4)CC3)c(C)o2)cc1	-13	0	-8	-16	3	10	.	.
COc1ccc(CN2C(=O)c3ccccc3C2=O)cc1C(=O)N(C)CC(=O)Nc1ccc(F)cc1	13	.	3	.	.	.	.	.
CCOC(=O)C1CCCCN1Cc1ccc(OC)c(OC)c1 (centres undefined)	34*	7	2	5	4	6	-5	-8
O=C(CC(C(=O)O)c1ccc(Cl)cc1)c1ccc(Cl)c(Cl)c1 (centres undefined)	-8	12	.	2	1	-1	.	.
CCOc1ccccc1NC(=O)NCc1ccccn1	-4	-7	-9	0	3	-1	.	.
O=C(c1cccc(C(F)(F)F)c1)N1CCC2(CC1)NCCc1[nH]cnc12	16	0	.	3	2	-1	.	.
O=C(O)c1ccc2c(c1)C(=O)N(c1cccc3ccccc13)C2=O	13	2	0	-4	-20	7	.	.
COc1ccc(C(=S)N2CCCCCC2)cc1	-2	8	54	5	-6	4	.	.
N=C1/C(=C\c2coc3ccccc3c2=O)C(=O)N=C2SC(c3ccncc3)=NN12	39*	16	.	7	-2	0	63*	-6
O=C(O)c1ccc(N/N=C/C2=C(N3CCOCC3)C(=C\c3ccccc3)/CC2)cc1	69*	10	97*	27	14	17	6	5
CC(=O)Nc1ccc2[nH]c(C)cc(=O)c2c1	87*	5	-4	0	11	5	2	-5
COc1ccc(-n2c(SCC(=O)N/N=C/c3ccccc3OCC(=O)O)nc3ccccc3c2=O)cc1	0	6	.	11	7	10	.	.
CCOC(=O)NN1C(=O)c2ccccc2NC1c1ccc(N(C)C)cc1 (centres undefined)	33*	3	23	3	-4	5	6	0
CC(=O)O/C(=C\c1cn(C(C)=O)c2ccccc12)C(=O)O	158*	-1	.	7	1	4	5	-1
CCC(=O)N1CCN(c2ccc(NC(=O)COc3ccccc3[N+](=O)[O-])cc2)CC1	-10	-2	-1	1	-17	0	.	.
O=C(O)c1cc(S(=O)(=O)N2CCOCC2)ccc1N1CCCCC1	16	0	-3	3	-22	-7	.	.
SMILES	ZTA counter	core dimer inh	ALR H2O2 inh	NS3 helicase inh	EBNA-1 inh	PfM18AAP inh	ZTA inh confirm	EBNA-1 counter
CCN1CCN(Cc2ccc(NC(=O)c3ccc(C)c(NC(=O)C(=O)c4c[nH]c5ccccc45)c3)cc2C(F)(F)F)CC1	40*!	-24	18	-103	12	6	32	-7
CC(C)Oc1ccc(CCNC(=O)CC2C(=O)NCCN2C)cc1 (centres undefined)	52*	0	4	-26	-15	5	10	5
COc1ccc(-c2coc3c(CN4CCCCC4)c(O)c(CN4CCCCC4)c(O)c3c2=O)cc1	73*	-5	6	-49	-4	-4	2	-10
COc1ccc(Cn2c(N)c(S(=O)(=O)c3cccs3)c3nc4ccccc4nc32)cc1	35*	24	-10	-1	22	1	6	5
COC(=O)c1cc(S(=O)(=O)NCCN2CCOCC2)cn1C	5	-1	4	-2	4	2	.	.
CCC(C)Sc1cc(-c2nc3ccc(C)cn3c2NCc2ccccc2)ccc1OC (centres undefined)	40*	11	6	.	11	.	93*	-14
CC(NC(=O)C(C)N1CCN(Cc2ccccc2)CC1)c1ccccc1 (centres undefined)	24	-1	-2	-7	9	-3	.	.
CC1CCCCC12NC(=O)N(CC(=O)c1ccc(Cl)s1)C2=O (centres undefined)	-4	13	-2	9	0	5	.	.
Cc1nc(Nc2cnc(/C=C/c3cc(C(=O)Nc4cccc(C(F)(F)F)c4)ccc3C)cn2)cc(N2CCNCC2)n1	45*	24	-3	-89	15	17	25	18
CCOc1cc(C(c2c(C)[nH][nH]c2=O)c2c(C)[nH][nH]c2=O)cc([N+](=O)[O-])c1O	-17	-7	0	11	3	27	.	.
